Results as given in PubChem BioAssay.
Calls of active or inactive are those of the source.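 How the source made its calls, unless noted: active means NADPH fluorescence slope more negative than the mean of all samples by about 3 SD, 99.7% confidence; inactive means the rest.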

Key:
[1] = inhibitors of TNFa-induced NFkB p65 translocation, primary screen, imaging, HUVEC, MLSMR starter and 10KST1 sets (AID 438;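 active means inhibition above 20% together with a positive visual image hit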;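 further: compound added about 3h40 before a 20 min TNFalpha stimulation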;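 on inhibition: signal is the nuclear over cytoplasmic p65 intensity ratio per well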); conditions: HUVEC TNFa-induced p65 nuclear translocation; cell count: measured here: nuclei count (cytotoxicity indicator), at 2.08 µM; inhibition: at 2 µM, stronger effect = higher value, 0% TNFa-plus-vehicle, 100% no-TNFa wells
[2] = inhibitors of mutant huntingtin aggregation, primary screen, imaging, exon1htt(103Q)mCFP cells, high-content imaging (AID 483;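 active means visual image review flags a hit and inhibition of aggregation exceeds 20%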;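 further: compound exposure lasted 3 days before fixation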;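 on nuclei count: percent of the per-plate median nuclei count of sample wells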); conditions: exon1htt(103Q)mCFP cell line, aggregate imaging, at 2 µM; inhibition of aggregation: stronger effect = higher value; nuclei count: measured here: cell count, toxicity
[3] = inhibitors of E-selectin induction by TNFa, primary screen, imaging, HUVEC, immunofluorescence, MLSMR starter and 10KST1 sets (AID 487;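 active means visually confirmed hit in the image check and inhibition above 20%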;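 on inhibition: signal is fraction of cell area covered by stained E-selectin grains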;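 on nuclei count: 100% = median nuclei count of all wells on the same plate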); conditions: HUVEC TNFalpha-induced E-selectin immunofluorescence imaging, at 2 µM; inhibition: stronger effect = higher value; nuclei count: measured here: cell number, toxicity
[4] = target: Voltage-gated potassium channel subunit beta-2 (Rattus norvegicus) (UniProt P62483); experiment: KvBeta enzyme negative modulators, primary screen, biochemical, NADPH fluorescence (AID 622;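 active means fluorescence slope higher than the sample average by over 3 SD, cut at about -0.22 in these data, passing the limit was not always enough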;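 further: slope of raw intensity against log time taken from 70 to 1610 s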); conditions: recombinant KvBeta, 4-cyanobenzaldehyde reduction, at 10 µM, stronger effect = higher value
[5] = target: Voltage-gated potassium channel subunit beta-2 (Rattus norvegicus) (UniProt P62483); experiment: KvBeta positive modulators, primary screen, biochemical, NADPH fluorescence (AID 623); conditions: Recombinant KvBeta, NADPH fluorescence decrease slope, 10 min; at 10 µM; stronger effect = lower value;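 further: fluorescence intensity change per second fitted from 20 to 320 s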
[6] = target: Muscarinic acetylcholine receptor M4 (Homo sapiens) (UniProt P08173); experiment: compounds altering M4/GIRK thallium flux, either direction, primary screen, M4 allosteric agonist project, cell-based, HEK293 M4/GIRK, BTC-AM (AID 625;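 active means fluorescence slope after compound addition differing from the mean of all tested samples at 99.7% confidence, mostly higher but some lower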;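 further: thallium influx through GIRK channels coupled to M4 in HEK293 cells with BTC-AM dye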); conditions: at 10 µM, actives lie on both sides
How it was run: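 assay system = HEK293 cells with M4 receptor and GIRK channels | medium = pH 7.3 thallium assay buffer | doses = 10 µM final, single point | timing = cells overnight at 37 °C, BTC-AM loading 1 h, reads 2 min total | signal = BTC-AM fluorescence, 1 Hz kinetic reads | read-out = post-addition slope, 15–24 s, of baseline-normalized fluorescence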

[7] = inhibitors of Sendai virus-induced IRF3 signaling, primary screen, TLR/RLR signaling modifier project, cell-based, Sendai virus stimulus, luciferase, 10K MLSCN set (AID 602276;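 active means inhibition at or above 50% at 10 µM; inactive means inhibition below 50%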;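 further: firefly luciferase from ISG56 promoter only with Renilla not read in this screen; 0% = Sendai virus plus DMSO and 100% = medium plus DMSO without virus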); conditions: HEK293 RL24 IRF3 luciferase reporter, at 10 µM, stronger effect = higher value
[8] = inhibitors of poly I:C-induced TLR3 signaling, primary screen, cell-based, poly I:C stimulus, luciferase, 10K MLSCN set (AID 602277;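 active means inhibition of the reporter signal at or above 50%; inactive means inhibition below 50%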); conditions: HEK293-TLR3 RL24 IRF3 luciferase reporter, at 10 µM, stronger effect = higher value

Sequence of Voltage-gated potassium channel subunit beta-2 (Rattus norvegicus) (P62483 whole entry, looked up): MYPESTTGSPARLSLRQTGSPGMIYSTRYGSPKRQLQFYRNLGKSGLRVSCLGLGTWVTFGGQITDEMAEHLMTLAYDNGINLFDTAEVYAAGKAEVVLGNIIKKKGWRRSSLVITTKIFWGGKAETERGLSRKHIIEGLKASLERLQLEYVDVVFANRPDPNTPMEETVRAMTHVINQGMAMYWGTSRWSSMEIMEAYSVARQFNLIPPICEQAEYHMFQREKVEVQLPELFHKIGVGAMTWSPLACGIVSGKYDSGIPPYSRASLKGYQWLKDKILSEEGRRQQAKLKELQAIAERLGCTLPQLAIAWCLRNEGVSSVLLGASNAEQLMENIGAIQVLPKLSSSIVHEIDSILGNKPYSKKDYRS
Sequence of Muscarinic acetylcholine receptor M4 (Homo sapiens) (P08173 whole entry, looked up): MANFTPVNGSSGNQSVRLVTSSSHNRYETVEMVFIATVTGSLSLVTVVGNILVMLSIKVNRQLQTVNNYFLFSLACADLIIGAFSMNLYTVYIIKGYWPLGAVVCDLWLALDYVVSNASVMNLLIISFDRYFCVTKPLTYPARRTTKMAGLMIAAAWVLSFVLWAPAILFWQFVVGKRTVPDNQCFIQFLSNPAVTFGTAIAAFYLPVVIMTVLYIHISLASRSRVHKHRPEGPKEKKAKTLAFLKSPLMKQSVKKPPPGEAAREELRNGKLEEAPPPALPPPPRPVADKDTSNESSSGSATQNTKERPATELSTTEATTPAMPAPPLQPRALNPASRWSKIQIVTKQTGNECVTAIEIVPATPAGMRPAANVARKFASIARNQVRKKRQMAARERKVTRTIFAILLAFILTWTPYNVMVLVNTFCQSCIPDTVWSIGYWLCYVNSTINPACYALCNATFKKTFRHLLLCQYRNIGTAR

Row | SMILES | cell count [1] | inhibition [1] | inhibition of aggregation [2] | nuclei count [2] [%] | inhibition [3] | nuclei count [3] [%] | fluorescence slope [4] | NADPH fluorescence slope [5] | fluorescence slope [6] | inhibition [7] | inhibition [8]
1 | CC(=O)N1CCc2cc(S(=O)(=O)NCCC3=CCCCC3)ccc21 | 399 | 3.5% (inactive) | -11.2% (inactive) | 123 | -71.2% (inactive) | 141 | -0.425 (inactive) | 3.5e-05 (inactive) | 0.00546 (inactive) | 12.2% (inactive) | -2.52% (inactive)
2 | CC1(C)NC(=O)N(CCCOc2ccc(Br)cc2Cl)C1=O | 278 | -10% (inactive) | -8.8% (inactive) | 110 | -4.9% (inactive) | 119 | -0.458 (inactive) | -2.9e-06 (inactive) | 0.00559 (inactive) | -28.8% (inactive) | -113% (inactive)
3 | CCOc1cc(C(=O)NCC2CCCO2)cc(OCC)c1OCC (stereo not drawn) | 430 | -9.3% (inactive) | -3.9% (inactive) | 106 | -133% (inactive) | 102 | -0.213 (inactive) | -3.4e-05 (inactive) | 0.00818 (inactive) | 15.1% (inactive) | 9.52% (inactive)
4 | Cc1cccc(C)c1OCc1nnc2c3cnn(C)c3ncn12 | 456 | 8.1% (inactive) | -5.7% (inactive) | 97.5 | -299% (inactive) | 125 | -0.533 (inactive) | -0.000169 (inactive) | 0.0037 (inactive) | -9.31% (inactive) | -26.9% (inactive)
5 | O=C(N1CCN(Cc2ccccc2)CC1)C12CC3CC(CC(C3)C1)C2 | 530 | -4.3% (inactive) | 2% (inactive) | 88.3 | -15.4% (inactive) | 92.7 | -0.327 (inactive) | -4.6e-05 (inactive) | 0.00533 (inactive) | 17% (inactive) | 8.52% (inactive)
6 | CCCCN(CCCC)C(=O)CN(C)S(=O)(=O)c1ccc2c(c1)n(C)c(=O)c(=O)n2C | 354 | -5.1% (inactive) | -10.5% (inactive) | 88.3 | -75.3% (inactive) | 121 | -0.466 (inactive) | -4.4e-06 (inactive) | 0.00642 (inactive) | 11.1% (inactive) | 22.5% (inactive)
7 | CC(=O)Nc1ccc(S(=O)(=O)n2nc(C)cc2C)cc1 | 495 | -20.7% (inactive) | -16.2% (inactive) | 108 | -163% (inactive) | 105 | -0.546 (inactive) | -0.000136 (inactive) | 0.00409 (inactive) | 10% (inactive) | 7.63% (inactive)
8 | CCOC(=O)c1[nH]c(C)c(C(=O)Nc2ccc(C)c(Cl)c2)c1C | 661 | 0.3% (inactive) | -3.4% (inactive) | 97.4 | -7.5% (inactive) | 96.5 | -0.446 (inactive) | 1.5e-05 (inactive) | 0.00769 (inactive) | 11.7% (inactive) | 11.2% (inactive)
9 | Cc1ccc(-c2cc(C(=O)Nc3cc(C)ccc3C)[nH]n2)c(O)c1 | 390 | -4.3% (inactive) | 3.8% (inactive) | 120 | -50.5% (inactive) | 144 | -0.362 (inactive) | 2.9e-05 (inactive) | 0.00727 (inactive) | -2.53% (inactive) | -27.3% (inactive)
10 | CCSc1nc(O)c(CC)c(=O)n1C(C)CC (stereo not drawn) | 304 | 2.1% (inactive) | -3.7% (inactive) | 112 | -56.3% (inactive) | 111 | -0.556 (inactive) | -3.6e-05 (inactive) | 0.00478 (inactive) | -0.896% (inactive) | 4.86% (inactive)
11 | Cc1cc(=O)oc2cc(OCC(=O)OCc3nnc(-c4ccccc4)o3)ccc12 | 527 | -7.7% (inactive) | 5.8% (inactive) | 123 | -10.9% (inactive) | 121 | -0.399 (inactive) | 2.8e-05 (inactive) | 0.00584 (inactive) | 6.17% (inactive) | 7.89% (inactive)
12 | CCCN(CCC)c1nc2ccccc2n2c(C)nnc12 | 460 | 6.5% (inactive) | -1.5% (inactive) | 76.7 | -77.3% (inactive) | 102 | -0.461 (inactive) | -3.2e-05 (inactive) | 0.00414 (inactive) | 11.6% (inactive) | 11.3% (inactive)
13 | CCCn1cnc2c(c1=O)c1nc3ccccc3nc1n2Cc1ccccc1OC | 499 | -7.5% (inactive) | 4.9% (inactive) | 95 | -68.4% (inactive) | 130 | -0.483 (inactive) | -1.8e-05 (inactive) | 0.00653 (inactive) | -9.22% (inactive) | 101% (active)
14 | O=C(Cn1c(=O)n(Cc2ccc3c(c2)OCO3)c(=O)c2ccccc21)N1CCCc2ccccc21 | 680 | -6.8% (inactive) | -11.1% (inactive) | 87.9 | -22.2% (inactive) | 109 | -0.595 (inactive) | -6.4e-06 (inactive) | 0.00433 (inactive) | 21.3% (inactive) | 26.4% (inactive)
15 | COc1cccc(NC(=O)Cc2nnc(SCC(=O)c3ccccc3)n2C)c1 | 454 | 9.7% (inactive) | -12.5% (inactive) | 88.6 | -39.3% (inactive) | 91.8 | -0.5 (inactive) | 1.7e-05 (inactive) | 0.0063 (inactive) | 3.81% (inactive) | 10.1% (inactive)
16 | CSc1cccc(NC(=O)C2CCCN2S(=O)(=O)c2ccc3c(c2)CCC(=O)N3)c1 (stereo not drawn) | 571 | -6.9% (inactive) | -43.4% (inactive) | 99.9 | -72.3% (inactive) | 108 | -0.456 (inactive) | 4.1e-06 (inactive) | 0.00486 (inactive) | 4.83% (inactive) | 8.19% (inactive)
17 | CCCC1C(C#N)=C(N)Oc2n[nH]c(C(C)(C)C)c21 (stereo not drawn) | 330 | -6.9% (inactive) | -30.2% (inactive) | 102 | 26.6% (inactive) | 115 | -0.571 (inactive) | -3.1e-05 (inactive) | 0.00609 (inactive) | 13.9% (inactive) | 21.8% (inactive)
18 | COC(=O)c1cnn2c(C(F)(F)F)cc(-c3ccco3)nc12 | 246 | 0.2% (inactive) | 38.2% (inactive) | 75.8 | 42.4% (inactive) | 72.5 | -0.276 (inactive) | -8.1e-06 (inactive) | 0.00336 (inactive) | 8.92% (inactive) | 9.22% (inactive)
19 | CCCC1(C(=O)OCC)NC(c2ccc(N(C)C)cc2)C2C(=O)N(c3ccccc3)C(=O)C21 (stereo not drawn) | 468 | -0.5% (inactive) | 4.8% (inactive) | 92.4 | -15.1% (inactive) | 95 | -0.465 (inactive) | -6.2e-05 (inactive) | 0.0068 (inactive) | 8.02% (inactive) | 20.7% (inactive)
20 | COC(=O)c1cccc(NC(=O)C2COc3ccccc3O2)c1C (stereo not drawn) | 349 | -3.3% (inactive) | 13.6% (inactive) | 102 | -10.1% (inactive) | 96.5 | -0.508 (inactive) | -1.7e-05 (inactive) | 0.0049 (inactive) | -2.98% (inactive) | -15.7% (inactive)
21 | CSc1nc2c(ccc3ccccc32)o1 | 572 | 4.2% (inactive) | -4.8% (inactive) | 104 | -70.5% (inactive) | 102 | -0.566 (inactive) | -1.5e-05 (inactive) | 0.00656 (inactive) | -5.19% (inactive) | -21.2% (inactive)
22 | CCOC(=O)c1c(C)oc2ccc(OCC(=O)N(CC)CC)cc12 | 422 | -1.7% (inactive) | -2.3% (inactive) | 95.5 | -63% (inactive) | 104 | -0.449 (inactive) | -1.9e-05 (inactive) | 0.00589 (inactive) | 8.2% (inactive) | 7.27% (inactive)
23 | c1ccc2c(c1)C(=Nn1cnnc1)c1ccccc1-2 | 606 | -3.4% (inactive) | 15.7% (inactive) | 101 | -107% (inactive) | 122 | -0.448 (inactive) | -6.8e-05 (inactive) | 0.00319 (inactive) | 10.6% (inactive) | 11% (inactive)
24 | COc1ccc(OC)c(C(=O)c2nc3c(n2O)CCCCC3)c1 | 332 | -1.1% (inactive) | -40.7% (inactive) | 114 | -55% (inactive) | 103 | -0.567 (inactive) | -6.5e-05 (inactive) | 0.00381 (inactive) | 5.91% (inactive) | 7.03% (inactive)
25 | CCN(C(=O)c1c(-c2ccccc2)noc1C)c1ccccc1 | 600 | 1% (inactive) | 1.1% (inactive) | 106 | -39.7% (inactive) | 95.6 | -0.534 (inactive) | -1.1e-05 (inactive) | 0.00432 (inactive) | 22.5% (inactive) | 22.7% (inactive)
26 | O=C(CCNC(=O)Cn1ccc2ccccc2c1=O)NCCN1CCc2ccccc2C1 | 337 | 0.5% (inactive) | 16.2% (inactive) | 77.2 | -26.8% (inactive) | 111 | -0.474 (inactive) | -0.000226 (inactive) | 0.00569 (inactive) | -3.36% (inactive) | 11.4% (inactive)
27 | COc1ccc(Br)cc1S(=O)(=O)N1CCOCC1 | 336 | 5% (inactive) | -25.8% (inactive) | 119 | -6.1% (inactive) | 113 | -0.462 (inactive) | -3.5e-05 (inactive) | 0.00557 (inactive) | 17.4% (inactive) | 16.5% (inactive)
28 | c1ccc2nc(-c3nc4ccccc4[nH]3)ccc2c1 | 574 | 9.8% (inactive) | -19.5% (inactive) | 85.8 | -6.9% (inactive) | 101 | -0.551 (inactive) | -2.7e-05 (inactive) | 0.00356 (inactive) | 11.5% (inactive) | -35.5% (inactive)
